≈ marks a conversion by molar mass, not a printed value.
Legend:
[1] = Solubility measured in 10% solution in EtOH.; format: physicochemical; conditions: read-out: S
In short: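 Solubility determined in 10% solutol in ethanol.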

[2] = target: T1, Cyclin-dependent kinase 4/cyclin D1 (Homo sapiens, UniProt P11802); test: Inhibition of Cyclin D1-cyclin-dependent kinase 4.; format: protein-complex assay
In short: (§1)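 Cyclin D1/CDK4 enzyme inhibition determined by measuring phosphorylation of Rb protein; staurosporine included as standard; IC50 derived.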

[3] = target: Cyclin-dependent kinase 2/cyclin E (Homo sapiens, UniProt P24941); test: Inhibition of Cyclin E-cyclin-dependent kinase 2 mediated RbING-phosphorylation; format: protein-complex assay
In short: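 Cyclin E/CDK2 enzyme assay following substrate phosphorylation, with Rb^ING as substrate; staurosporine run as standard; IC50 reported.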

HCT-116 [4] = test: Antiproliferative activity against HCT116 (human colon carcinoma) cell line.; format: functional, cell-based
[5] = target: Cyclin-dependent kinase 4 (Homo sapiens) (UniProt P11802); test: Inhibition of CDK4-specific Rb-S780 phosphorylation of HCT116 cells at 2xIC50 for 24 hr; format: functional, cell-based; conditions: HCT-116
Sequence of Cyclin-dependent kinase 4 (Homo sapiens) (P11802 whole entry): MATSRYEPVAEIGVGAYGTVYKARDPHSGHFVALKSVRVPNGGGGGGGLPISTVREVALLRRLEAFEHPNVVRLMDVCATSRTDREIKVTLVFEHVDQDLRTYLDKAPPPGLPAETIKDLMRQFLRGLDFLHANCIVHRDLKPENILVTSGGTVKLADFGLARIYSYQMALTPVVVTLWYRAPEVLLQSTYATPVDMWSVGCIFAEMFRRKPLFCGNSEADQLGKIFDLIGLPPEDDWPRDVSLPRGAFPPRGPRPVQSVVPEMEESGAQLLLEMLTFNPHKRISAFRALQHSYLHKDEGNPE
In short: (§2)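 HCT-116 colon carcinoma cells treated 24 h with compound at 1× and 2× its antiproliferation IC50; Rb phosphorylation at Ser780 measured by Western blot with phospho-specific antibody; value expressed as % pRb inhibition.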

[6] = target: Cyclin-dependent kinase 4 (Homo sapiens) (UniProt P11802); test: Inhibition of CDK4-specific Rb-S780 phosphorylation of HCT116 cells at 1xIC50 for 24 hr; format: functional, cell-based; conditions: HCT-116; in short: as §2
HCT-116 [7] = test: G1 cell cycle arrest (fold increase over control) in HCT116 cells at 3*IC50; format: functional, Homo sapiens
In short: (§3)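 HCT-116 cells exposed to compound for 24 h, then analysed by flow cytometry; G1 arrest expressed as fold increase of G1 population over untreated control.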

HCT-116 [8] = test: G1 cell cycle arrest (fold increase over control) in HCT116 cells at IC50; format: functional, Homo sapiens; in short: as §3
NCI-H460 = test: Antiproliferative activity against NCIH-460 (human lung) cell line.; format: functional, cell-based
[9] = target: cAMP-dependent protein kinase (PKA) (Homo sapiens, UniProt P22694+P17612+P22612); test: Inhibition of protein kinase A mediated histone phosphorylation; format: protein assay
In short: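 PKA enzyme assay measuring phosphorylation of histone substrate; staurosporine used as standard; IC50 reported.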

[10] = target: T1, Cyclin-dependent kinase 4/cyclin D1; test: Inhibition of Cyclin D1-cyclin-dependent kinase 4 mediated Rb21-phosphorylation; format: protein-complex assay; conditions: in the assay text read “RbING-phosphorylation” for “Rb21-phosphorylation”; in short: as §1

T1 sequence (P11802 whole entry): as above
T1 sequence (P24385 whole entry, further chain): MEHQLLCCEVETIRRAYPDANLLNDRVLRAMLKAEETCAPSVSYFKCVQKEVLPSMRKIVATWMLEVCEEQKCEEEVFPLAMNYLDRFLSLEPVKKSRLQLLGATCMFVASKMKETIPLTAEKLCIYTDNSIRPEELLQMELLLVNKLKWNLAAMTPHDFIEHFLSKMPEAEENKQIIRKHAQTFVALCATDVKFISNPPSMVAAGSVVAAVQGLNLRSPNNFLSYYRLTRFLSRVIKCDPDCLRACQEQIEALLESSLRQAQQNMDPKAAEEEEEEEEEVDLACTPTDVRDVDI

| Structure (SMILES) | solubility [1] [µg/mL] | IC50 [2] [nM] | IC50 [3] [nM] | IC50 (HCT-116 [4]) [nM] | inhibition [5] [%] | inhibition [6] [%] | IC50 (NCI-H460) [nM] | IC50 [9] [nM] | IC50 [10] [nM] | Fold increase (HCT-116 [7]) | Fold increase (HCT-116 [8]) |
| --- | --- | --- | --- | --- | --- | --- | --- | --- | --- | --- | --- |
| O=C1NC(=O)c2c1c1c3ccccc3[nH]c1c1c2c2cccc3c2n1C(CO)CC3 (stereo not given) | 570 (≈ 1440 µM) | 18 | 219 | 920 | 65 | 53 | 820 | 858 | – | 1.51 | 1.32 |
| COc1ccc2c(c1)[nH]c1c2c2c(c3c4cccc5c4n(c13)CC(CO)C5)C(=O)NC2=O (stereo not given) | 490 (≈ 1150 µM) | 15 | 284 | 1830 | 77 | 69 | 1960 | > 2000 | – | 2 | 1.8 |
| O=C1NC(=O)c2c1c1c3ccccc3ccc1c1c2c2cccc3c2n1CCC3CO (stereo not given) | – | 210 | – | 1250 | – | – | 1720 | > 2000 | – | 1.3 | 1.2 |
| O=C1NC(=O)c2c1c1c3ccccc3ccc1c1c2c2cccc3c2n1C(CO)CC3 (stereo not given) | 2780 (≈ 6840 µM) | 175 | – | 1120 | – | – | 540 | > 2000 | – | 1.32 | 1.17 |
| O=C1NC(=O)c2c1c1c3ccccc3[nH]c1c1c2c2cccc3c2n1CC(CO)CC3 (stereo not given) | 1070 (≈ 2610 µM) | 126 | – | 540 | 85 | 71 | 330 | – | – | 1.9 | 1.8 |
| O=C1NC(=O)c2c1c1c3ccccc3[nH]c1c1c2c2cccc3c2n1CCC3CO (stereo not given) | – | 31 | – | 370 | 23 | 0 | 540 | > 2000 | – | 1.44 | 1.17 |
| O=C1NC(=O)c2c1c1c3ccc(C(F)(F)F)cc3[nH]c1c1c2c2cccc3c2n1CC(CO)C3 (stereo not given) | 4810 (≈ 10400 µM) | 23 | – | 1250 | – | – | 690 | > 2000 | – | 1.47 | 1.34 |
| O=C1NC(=O)c2c1c1c3ccccc3ccc1c1c2c2cccc3c2n1CC(CO)C3 (stereo not given) | – | 72 | > 2000 | 940 | – | – | 740 | > 2000 | – | 1.64 | 1.14 |

Now from value to compound, other results behind:

| solubility [1] [µg/mL] | IC50 [2] [nM] | IC50 [3] [nM] | IC50 (HCT-116 [4]) [nM] | inhibition [5] [%] | inhibition [6] [%] | IC50 (NCI-H460) [nM] | IC50 [9] [nM] | IC50 [10] [nM] | Structure (SMILES) | Fold increase (HCT-116 [7]) | Fold increase (HCT-116 [8]) |
| --- | --- | --- | --- | --- | --- | --- | --- | --- | --- | --- | --- |
| 830 (≈ 1750 µM) | 10 | > 2000 | 500 | 74 | 56 | 360 | > 2000 | – | O=C1NC(=O)c2c1c1c3ccc(Br)cc3[nH]c1c1c2c2cccc3c2n1CC(CO)C3 (stereo not given) | – | 1.6 |
| – | – | – | > 10000 | – | – | > 10000 | – | > 2000 | NC(=O)[C@@H]1CCCN1CC1Cc2cccc3c(C4=C(c5c[nH]c6cc(F)ccc56)C(=O)NC4=O)cn(c23)C1 (stereo not given in full) | – | – |
| 120 (≈ 303 µM) | 71 | 217 | 910 | 55 | 21 | 960 | > 2000 | – | O=C1NC(=O)c2c1c1c3ccccc3[nH]c1c1c2c2cccc3c2n1CC(CO)C3 (stereo not given) | 1.95 | 2.04 |
| – | 898 | – | 770 | – | – | 4750 | – | – | CN(C)CC1Cc2cccc3c(C4=C(c5c[nH]c6ccccc56)C(=O)NC4=O)cn(c23)C1 (stereo not given) | 1.17 | 1 |
| 890 (≈ 2150 µM) | 22 | 141 | 360 | 53 | 25 | 430 | > 2000 | – | O=C1NC(=O)c2c1c1c3ccc(F)cc3[nH]c1c1c2c2cccc3c2n1CC(CO)C3 (stereo not given) | 2.32 | 1.67 |
| – | 84 | 650 | 680 | – | – | 210 | – | – | Cn1ccc2ccc3c(c4c(c5c6cccc7c6n(c35)CC(CO)C7)C(=O)NC4=O)c21 (stereo not given) | 2.25 | 1.13 |
| – | 8 | – | 1730 | – | – | 5150 | 383 | – | CNCC1Cc2cccc3c(C4=C(c5c[nH]c6cc(F)ccc56)C(=O)NC4=O)cn(c23)C1.Cl (stereo not given) | – | – |
| – | 64 | – | 3270 | – | – | 5650 | > 20000 | – | O=C1NC(=O)C(c2cn3c4c(cccc24)CC(CCl)C3)=C1c1c[nH]c2cc(F)ccc12 (stereo not given) | – | – |
| 620 (≈ 1500 µM) | 2 | 79 | 820 | – | – | 260 | 3020 | – | O=C1NC(=O)c2c1c1c3ccc(F)cc3[nH]c1c1c2c2cccc3c2n1C(CO)CC3 (stereo not given) | 2.12 | 1.7 |
| – | 671 | – | > 10000 | – | – | > 10000 | – | – | COC(=O)CC(NCC1Cc2cccc3c(C4=C(c5c[nH]c6cc(F)ccc56)C(=O)NC4=O)cn(c23)C1)C(=O)OC (stereo not given) | – | – |

— ChEMBL document CHEMBL1149211, “Synthesis of 1,7-annulated indoles and their applications in the studies of cyclin dependent kinase inhibitors” (Bioorg Med Chem Lett, 2004)
